What was measured:
[1] = test system: Canis familiaris; test: Tested for the percent increase in aortic blood pressure (BP) in open chest anesthetized dog at intravenous dosage of 1.00 mg/kg; format: functional, Canis lupus familiaris, Artery
In short: (§1)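 Open-chest anesthetized dogs, compound given iv at the stated dose. Aortic blood pressure is reported as the change from the control (pre-dose) value. Other set-up follows the group's earlier cardiovascular protocol.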

[2] = test system: Canis familiaris; test: Total time in minutes elapsed from the initiation of the change until return to the pretest value of oxygen partial pressure in coronary sinus of anesthetized dog at intravenous dosage of 1 mg/kg; format: functional, Canis lupus familiaris
In short: (§2)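 Open-chest anesthetized dogs given compound by intravenous injection. Coronary sinus PO2 was monitored, and duration was the total time in minutes from the onset of the change until return to the pretest value.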

[3] = test system: Canis familiaris; test: Total time in minutes elapsed from the initiation of the change until return to the pretest value of blood pressure in coronary sinus of anesthetized dog at intravenous dosage of 1 mg/kg; format: functional, Canis lupus familiaris
[4] = test system: Canis familiaris; test: Tested for percent increase in coronary sinus partial pressure of oxygen (PO2) in open chest anesthetized dog at intravenous dosage of 1.00 mg/kg; format: functional, Canis lupus familiaris
[5] = Lethal dose in mice after intraperitoneal administration; format: toxicity, organism-based; conditions: mouse, in vivo, ip
In short: (§3)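 Male and female mice, three per dose group, were given the compound by the stated route in increments of 0.5 log doses. The LD50 was estimated as an approximate value.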

[6] = test system: Canis familiaris; test: Total time in minutes elapsed from the initiation of the change until return to the pretest value of heart rate in coronary sinus of anesthetized dog at intravenous dosage of 1 mg/kg; format: functional, Canis lupus familiaris
[7] = Lethal dose in mice after peroral administration; format: toxicity, organism-based; conditions: mouse, in vivo, po; in short: as §3
[8] = test system: Canis familiaris; test: tested for the percent increase in heart rate (HR) in open chest anesthetized dog at intravenous dosage of 0.10 mg/kg; format: functional, Canis lupus familiaris; conditions: dose 0.1 mg/kg
[9] = test system: Canis familiaris; test: Total time in minutes elapsed from the initiation of the change until return to the pretest value of oxygen partial pressure in coronary sinus of anesthetized dog at intravenous dosage of 0.1 mg/kg; format: functional, Canis lupus familiaris
[10] = test system: Canis familiaris; test: Total time in minutes elapsed from the initiation of the change until return to the pretest value of heart rate in coronary sinus of anesthetized dog at intravenous dosage of 0.1 mg/kg; format: functional, Canis lupus familiaris
[11] = test system: Canis familiaris; test: Total time in minutes elapsed from the initiation of the change until return to the pretest value of blood pressure in coronary sinus of anesthetized dog at intravenous dosage of 0.1 mg/kg; format: functional, Canis lupus familiaris
[12] = test system: Canis familiaris; test: Tested for percent increase in coronary sinus partial pressure of oxygen (PO2) in open chest anesthetized dog at intravenous dosage of 0.10 mg/kg; format: functional, Canis lupus familiaris; conditions: dose 0.1 mg/kg
[13] = test system: Canis familiaris; test: Tested for the percent increase in aortic blood pressure (BP) in open chest anesthetized dog at intravenous dosage of 0.10 mg/kg; format: functional, Canis lupus familiaris, Artery; conditions: dose 0.1 mg/kg; in short: as §1
[14] = test system: Canis familiaris; test: Tested for percent increase in coronary sinus partial pressure of oxygen (PO2) in open chest anesthetized dog at intravenous dosage of 10.00 mg/kg; format: functional, Canis lupus familiaris
[15] = test system: Canis familiaris; test: Total time in minutes elapsed from the initiation of the change until return to the pretest value of heart rate in coronary sinus of anesthetized dog at intravenous dosage of 10 mg/kg; format: functional, Canis lupus familiaris
[16] = test system: Canis familiaris; test: Total time in minutes elapsed from the initiation of the change until return to the pretest value of oxygen partial pressure in coronary sinus of anesthetized dog at intravenous dosage of 10 mg/kg; format: functional, Canis lupus familiaris; in short: as §2
[17] = test system: Canis familiaris; test: Total time in minutes elapsed from the initiation of the change until return to the pretest value of blood pressure in coronary sinus of anesthetized dog at intravenous dosage of 10 mg/kg; format: functional, Canis lupus familiaris
[18] = test system: Canis familiaris; test: Tested for the percent increase in aortic blood pressure (BP) in open chest anesthetized dog at intravenous dosage of 10.00 mg/kg; format: functional, Canis lupus familiaris, Artery; in short: as §1
[19] = test system: Canis familiaris; test: Total time in minutes elapsed from the initiation of the change until return to the pretest value of blood pressure in coronary sinus of anesthetized dog at intravenous dosage of 0.01 mg/kg; format: functional, Canis lupus familiaris
[20] = test system: Canis familiaris; test: Tested for the percent increase in aortic blood pressure (BP) in open chest anesthetized dog at intravenous dosage of 0.01 mg/kg; format: functional, Canis lupus familiaris, Artery; in short: as §1
[21] = test system: Canis familiaris; test: Tested for percent increase in coronary sinus partial pressure of oxygen (PO2) in open chest anesthetized dog at intravenous dosage of 0.01 mg/kg; format: functional, Canis lupus familiaris
[22] = test system: Canis familiaris; test: Total time in minutes elapsed from the initiation of the change until return to the pretest value of heart rate in coronary sinus of anesthetized dog at intravenous dosage of 0.01 mg/kg; format: functional, Canis lupus familiaris
[23] = test system: Canis familiaris; test: Total time in minutes elapsed from the initiation of the change until return to the pretest value of oxygen partial pressure in coronary sinus of anesthetized dog at intravenous dosage of 0.01 mg/kg; format: functional, Canis lupus familiaris

Compound	LD50 [5]	LD50 [7]	PO2 [14]	Duration [15]	Duration [16]	Duration [17]	BP [18]	also measured
Nc1ncnc2c1ncn2C1O[C@H](C(=O)Nc2ccccc2)[C@@H](O)[C@H]1O (some centres not stated)	> 1000 mg/kg	> 1000 mg/kg						BP [1]: 0%; Duration [2]: 120 min; Duration [3]: 0 min; PO2 [4]: 127%; Duration [6]: 7 min
CCCONC(=O)[C@H]1OC(n2cnc3c(N)ncnc32)[C@H](O)[C@@H]1O (some centres not stated)	200 mg/kg	> 1000 mg/kg						HR [8]: 6%; Duration [9]: 60 min; Duration [10]: 3 min; Duration [11]: 13 min; PO2 [12]: 52%; BP [13]: 1%
CCCCCCNC(=O)[C@H]1OC(n2cnc3c(N)ncnc32)[C@H](O)[C@@H]1O (some centres not stated)	200 mg/kg	500 mg/kg						BP [1]: 0%; Duration [2]: 40 min; Duration [3]: 0 min; PO2 [4]: 100%; Duration [6]: 6 min
Nc1ncnc2c1ncn2C1O[C@H](C(=O)N2CCCCC2)[C@@H](O)[C@H]1O (some centres not stated)	> 1000 mg/kg	> 1000 mg/kg	52%	30 min	8 min	20 min	7%	
CN(C)CCNC(=O)[C@H]1OC(n2cnc3c(N)ncnc32)[C@H](O)[C@@H]1O (some centres not stated)	20 mg/kg	500 mg/kg	13%	15 min	2 min	15 min	5%	
C=CCN(CC=C)C(=O)[C@H]1OC(n2cnc3c(N)ncnc32)[C@H](O)[C@@H]1O (some centres not stated)	> 300 mg/kg	> 300 mg/kg						BP [1]: 0%; Duration [2]: 40 min; Duration [3]: 0 min; PO2 [4]: 66%; Duration [6]: 0 min
Nc1ncnc2c1ncn2C1O[C@H](C(=O)N2CCOCC2)[C@@H](O)[C@H]1O (some centres not stated)	> 300 mg/kg	> 300 mg/kg	0%	0 min	0 min	0 min	0%	
CC(=O)OC1[C@@H](C(=O)NC2CC2)O[C@@H](n2cnc3c(N)ncnc32)[C@H]1OC(C)=O (some centres not stated)	5 mg/kg	20 mg/kg						Duration [19]: 270 min; BP [20]: 31%; PO2 [21]: 67%; Duration [22]: 270 min; Duration [23]: 270 min
Nc1ncnc2c1ncn2[C@@H]1O[C@H](C(=O)NC2CCC2)[C@@H](O)[C@H]1O	2 mg/kg	5 mg/kg						Duration [19]: 90 min; PO2 [21]: 79%; Duration [22]: 48 min; Duration [23]: 90 min
CC1(C)OC2[C@@H](C(=O)NC3CC3)O[C@@H](n3cnc4c(N)ncnc43)[C@H]2O1 (some centres not stated)	> 300 mg/kg	> 300 mg/kg	9%	1 min	60 min	1 min	26%	
CC(C)NC(=O)[C@H]1OC(n2cnc3c(N)ncnc32)[C@H](O)[C@@H]1O (some centres not stated)	5 mg/kg	5 mg/kg						Duration [19]: 70 min; PO2 [21]: 43%; Duration [22]: 240 min; Duration [23]: 240 min
CCC(CC)NC(=O)[C@H]1OC(n2cnc3c(N)ncnc32)[C@H](O)[C@@H]1O (some centres not stated)	50 mg/kg	> 300 mg/kg						HR [8]: 11%; Duration [9]: 110 min; Duration [10]: 110 min; Duration [11]: 110 min; PO2 [12]: 28%; BP [13]: 9%
CCNC(=O)[C@H]1O[C@@H](n2cnc3c(N)ncnc32)[C@H]2OC(C)(C)OC12 (some centres not stated)			27%	16 min	30 min	0 min	0%	
C=C(C)CNC(=O)[C@H]1OC(n2cnc3c(N)ncnc32)[C@H](O)[C@@H]1O (some centres not stated)	500 mg/kg	> 1000 mg/kg						HR [8]: 19%; Duration [9]: 60 min; Duration [10]: 60 min; Duration [11]: 15 min; PO2 [12]: 38%; BP [13]: 1%
COc1ccccc1N1CCN(C(=O)[C@H]2OC(n3cnc4c(N)ncnc43)[C@H](O)[C@@H]2O)CC1 (some centres not stated)	> 300 mg/kg	> 300 mg/kg	107%	60 min	15 min	60 min	7%	
Cc1cccc(OCC(O)CNC(=O)[C@H]2OC(n3cnc4c(N)ncnc43)[C@H](O)[C@@H]2O)c1 (some centres not stated)	> 300 mg/kg	> 300 mg/kg						BP [1]: 3%; Duration [2]: 7 min; Duration [3]: 30 min; PO2 [4]: 42%; Duration [6]: 1 min
C=CCNC(=O)[C@H]1OC(n2cnc3c(N)ncnc32)[C@H](O)[C@@H]1O (some centres not stated)	200 mg/kg	> 1000 mg/kg						Duration [19]: 0 min; BP [20]: 0%; PO2 [21]: 129%; Duration [22]: 0 min; Duration [23]: 20 min
Nc1ncnc2c1ncn2C1O[C@H](C(=O)Nc2ccc(F)cc2)[C@@H](O)[C@H]1O (some centres not stated)	500 mg/kg	> 1000 mg/kg	30%	0 min	20 min	0 min	0%	
CCC(=O)c1ccccc1NC(=O)[C@H]1OC(n2cnc3c(N)ncnc32)[C@H](O)[C@@H]1O (some centres not stated)	> 1000 mg/kg	> 1000 mg/kg	39%	40 min	16 min	40 min	5%	
C=CCNC(=O)[C@H]1O[C@@H](n2cnc3c(N)ncnc32)[C@H]2OC(C)(C)OC12 (some centres not stated)	> 1000 mg/kg	> 1000 mg/kg						BP [1]: 14%; Duration [2]: 0 min; Duration [3]: 30 min; PO2 [4]: 0%; Duration [6]: 5 min
CCNC(=O)[C@H]1O[C@@H](n2cnc3c(N)ncnc32)[C@@H](OC(C)=O)C1OC(C)=O (some centres not stated)	2 mg/kg	2 mg/kg						Duration [19]: 70 min; BP [20]: 12%; PO2 [21]: 52%; Duration [22]: 120 min; Duration [23]: 120 min
Cc1cccc(C)c1NC(=O)[C@H]1OC(n2cnc3c(N)ncnc32)[C@H](O)[C@@H]1O (some centres not stated)	> 1000 mg/kg	> 1000 mg/kg	15%	5 min	30 min	30 min	13%	
CCNC(=O)[C@H]1O[C@@H](n2cnc3c(N)ncnc32)[C@H](O)[C@@H]1O [NECA]	0.5 mg/kg	5 mg/kg						Duration [19]: 120 min; PO2 [21]: 250%; Duration [22]: 345 min; Duration [23]: 345 min
CCOC(=O)CNC(=O)[C@H]1OC(n2cnc3c(N)ncnc32)[C@H](O)[C@@H]1O (some centres not stated)	> 300 mg/kg	> 300 mg/kg	9%	11 min	30 min	30 min	6%	
Nc1ncnc2c1ncn2C1O[C@H](C(=O)NCc2ccco2)[C@@H](O)[C@H]1O (some centres not stated)								BP [1]: 1%; Duration [2]: 20 min; Duration [3]: 20 min; PO2 [4]: 22%; Duration [6]: 20 min
Nc1ncnc2c1ncn2[C@@H]1O[C@H](C(=O)NC2CC2)[C@@H](O)[C@H]1O	2 mg/kg	5 mg/kg						Duration [19]: 150 min; PO2 [21]: 136%; Duration [22]: 150 min; Duration [23]: 150 min
